The target of assay [1] is T1, Adrenergic receptor alpha-2 (Rattus norvegicus) (UniProt P22086+P19328+P22909). Briefly: The binding affinity was evaluated on Alpha-2 adrenergic receptor expressed in rat cortex by using [3H]rauwolscine as radioligand. The method, boiled down: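 Male Sprague-Dawley rat cerebral cortex membranes, washed in Tris-HCl pH 7.4 and resuspended with 10 μM pargyline and 0.1% ascorbic acid. Incubated 30 min at 25 °C with 0.5–1.5 nM [3H]rauwolscine. Nonspecific binding with 10 μM phentolamine. Filtration on PEI-treated filters. Ki by Cheng-Prusoff. 2–3 experiments in triplicate.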

The subject of assay [2] is Alpha-1B adrenergic receptor (Cavia porcellus). Briefly: Antagonist affinity was expressed as apparent pKb at alpha-1B adrenergic receptor on isolated Guinea pig spleen (Alpha-1B adrenergic receptor).
The target of assay [3] is T2, Alpha-1D adrenergic receptor (Homo sapiens) (UniProt P25100).
T2 sequence (whole entry): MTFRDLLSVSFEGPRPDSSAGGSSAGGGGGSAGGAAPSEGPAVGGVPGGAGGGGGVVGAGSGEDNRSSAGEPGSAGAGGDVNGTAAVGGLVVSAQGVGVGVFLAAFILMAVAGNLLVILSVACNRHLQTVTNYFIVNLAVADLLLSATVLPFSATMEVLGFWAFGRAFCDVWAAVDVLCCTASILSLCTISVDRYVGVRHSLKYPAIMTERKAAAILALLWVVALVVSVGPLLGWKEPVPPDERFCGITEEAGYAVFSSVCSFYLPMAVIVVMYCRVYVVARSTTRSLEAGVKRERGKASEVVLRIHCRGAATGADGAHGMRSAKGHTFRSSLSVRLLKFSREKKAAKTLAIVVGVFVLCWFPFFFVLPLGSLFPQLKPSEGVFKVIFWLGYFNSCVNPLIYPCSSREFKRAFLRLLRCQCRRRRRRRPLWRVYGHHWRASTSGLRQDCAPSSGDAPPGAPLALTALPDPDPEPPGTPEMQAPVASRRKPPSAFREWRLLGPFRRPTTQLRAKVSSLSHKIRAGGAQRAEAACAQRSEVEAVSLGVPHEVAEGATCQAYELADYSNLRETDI
Put plainly: The binding affinity was evaluated on cloned human alpha-1D adrenergic receptor expressed in chinese hamster ovary(CHO) cells by using [3H]prazosin as radioligand. Format: cell-based. A digest of the protocol:
(§1)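 Membranes (30 μg protein) from CHO cells stably expressing each human α1 subtype, in 50 mM Tris-HCl pH 7.4. Incubated with 0.1–0.4 nM [3H]prazosin for 30 min at 25 °C, competitor 1 pM–10 μM. Nonspecific binding with 10 μM phentolamine. Ki by Cheng-Prusoff. 2–3 experiments in triplicate.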

For assay [4], the target named is T1, Adrenergic receptor alpha-2 (Rattus norvegicus). Briefly: The binding affinity was evaluated on alpha-2 adrenergic receptor expressed in rat cortex by using [3H]rauwolscine as radioligand. A digest of the protocol:
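Male Sprague-Dawley rat cerebral cortex membranes, washed in Tris-HCl pH 7.4 and held in buffer with 10 μM pargiline and 0.1% ascorbic acid. Incubated 30 min at 25 °C with 0.5-1.5 nM [3H]rauwolscine; nonspecific binding with 10 μM phentolamine. Filtration, scintillation counting. Ki from Cheng-Prusoff; 2-3 experiments in triplicate.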

The target of assay [5] is T3, Alpha-1A adrenergic receptor (Homo sapiens) (UniProt P35348).
T3 sequence (whole entry): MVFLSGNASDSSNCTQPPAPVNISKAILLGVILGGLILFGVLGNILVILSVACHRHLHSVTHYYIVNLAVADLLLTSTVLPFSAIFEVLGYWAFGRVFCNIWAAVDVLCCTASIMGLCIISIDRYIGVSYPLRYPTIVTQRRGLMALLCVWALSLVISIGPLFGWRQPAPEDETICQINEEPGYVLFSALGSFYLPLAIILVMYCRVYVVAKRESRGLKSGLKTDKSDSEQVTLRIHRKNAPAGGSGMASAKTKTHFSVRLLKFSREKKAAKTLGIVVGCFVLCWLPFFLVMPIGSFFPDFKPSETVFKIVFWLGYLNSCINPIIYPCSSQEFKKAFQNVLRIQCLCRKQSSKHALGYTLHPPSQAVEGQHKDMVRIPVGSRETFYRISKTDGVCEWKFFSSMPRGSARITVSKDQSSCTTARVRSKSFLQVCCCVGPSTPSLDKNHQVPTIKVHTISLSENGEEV
Briefly: The binding affinity was evaluated on cloned human alpha-1A adrenergic receptor expressed in chinese hamster ovary(CHO) cells by using [3H]prazosin as radioligand. The class given is cell-based. A digest of the protocol:
as §1

We go through two molecules from ChEMBL document CHEMBL1132324, “Structure-activity relationships in 1,4-benzodioxan-related compounds. 6. Role of the dioxane unit on selectivity for alpha(1)-adrenoreceptor subtypes” (J Med Chem, 1999).

In the case of `COc1cccc(OC)c1OCCNCC1Oc2ccccc2CC1c1ccccc1` (stereo in doubt; 7), in assay [1], the pKi – broadly, −log10 of the Ki, conventionally taken in molar units – was below 6.
`COc1cccc(OC)c1OCCNCC1C(=O)c2ccccc2OC1c1ccccc1` (stereo not given): the negative-log Kb (pKb) (commonly the Kb on a negative log10 scale, so that one unit is a factor of ten) in assay [2] worked out at 6.05. For the same molecule, the pKi in assay [3] was 7.93; in assay [4], below 6; in assay [5], 9.22.
